Results as given in ChEMBL document CHEMBL6177916, “Synthesis, in silico and bio-evaluation studies of new isothiocyanate derivatives with respect to COX inhibition and H2S release profiles” (RSC Med Chem, 2025).
Active and inactive are the calls of the source. The rule behind the calls is not given here.

What was measured:
RAW264.7 [1] = test: Cytotoxicity against mouse RAW264.7 cells assessed as cell viability at 10 to 20 uM measured after 24 hrs by MTT assay; type: functional, cell-based; conditions: dose 10-20 µM
Method in brief: (§1)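 RAW 264.7 murine macrophages were seeded at 4 × 10^5 cells per mL and grown 24 h at 37 °C. They were then stimulated with 1 μg mL−1 LPS, with or without compound (DMSO-dissolved) at 10 and 20 μM, for 24 h. MTT was added for 2 h, formazan was dissolved in DMSO, and A570/620 was read. Controls were no inhibitor/no LPS and LPS alone, with comparisons made against LPS alone. Data are ≥3 biological replicates, mean ± SEM, one-way ANOVA with Dunnett.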

[2] = Induction of H2S release in PBS at pH 7.4 at 100 uM measured over 4 hrs by microplate reader based analysis; type: functional
Method in brief: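 Compounds (DMSO-dissolved) were diluted to 100 μM final in phosphate buffer, pH 7.4, containing 1 mM L-cysteine. This was combined with a detection mix of N,N-dimethyl-1,4-phenylenediamine sulfate (20 mM) plus 1% w/v Zn(OAc)2, reacted with 30 mM FeCl3. A670 was read every 5 min until no meaningful increase was seen.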

RAW264.7 [3] = test: Antiinflammatory activity against LPS induced mouse RAW264.7 cells assessed as decrease in cell viability at 10 to 20 uM relative to control; type: functional; conditions: dose 10-20 µM; method in brief: as §1
[4] = target: T1, Prostaglandin G/H synthase 2 (Homo sapiens, UniProt P35354); test: Inhibition of human recombinant COX-2 using arachidonic acid as substrate at 10 uM preincubated for 10 mins followed by substrate addition and measured after 30 secs
T1 sequence (P35354 whole entry): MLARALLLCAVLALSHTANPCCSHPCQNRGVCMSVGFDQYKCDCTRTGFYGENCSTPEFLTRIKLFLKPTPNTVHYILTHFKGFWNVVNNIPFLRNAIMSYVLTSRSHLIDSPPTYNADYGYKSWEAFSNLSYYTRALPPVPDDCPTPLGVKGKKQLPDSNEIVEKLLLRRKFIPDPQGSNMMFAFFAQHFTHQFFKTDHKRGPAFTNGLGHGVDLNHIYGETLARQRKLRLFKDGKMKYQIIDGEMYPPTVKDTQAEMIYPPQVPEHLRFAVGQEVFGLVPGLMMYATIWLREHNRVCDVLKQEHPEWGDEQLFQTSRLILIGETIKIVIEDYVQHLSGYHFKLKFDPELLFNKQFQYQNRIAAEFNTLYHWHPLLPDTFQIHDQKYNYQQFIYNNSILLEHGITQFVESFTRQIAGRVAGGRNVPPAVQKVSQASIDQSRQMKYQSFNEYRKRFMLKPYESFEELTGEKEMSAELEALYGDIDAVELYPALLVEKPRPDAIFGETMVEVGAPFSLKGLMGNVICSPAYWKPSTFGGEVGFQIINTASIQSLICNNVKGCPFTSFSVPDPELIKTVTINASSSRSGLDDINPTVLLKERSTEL

Structure (SMILES) | Activity (RAW264.7 [1]) | Activity [2] | Activity (RAW264.7 [3]) | IC50 [4]
COc1ccc(C(=O)OCCc2ccc(N=C=S)cc2)cc1 | inactive | 11.2 µM |  | 
CC(C)CC(=O)OCCc1ccc(N=C=S)cc1 | inactive | 11.7 µM |  | 
O=C(OCCc1ccc(N=C=S)cc1)c1ccc(F)cc1 |  | 10.9 µM |  | 
N#Cc1cc(CCO)ccc1N=C=S | inactive | 35.7 µM | <80% | 
OCCc1ccc(N=C=S)cc1 | inactive | 36.8 µM | <80% | 
O=C(OCCc1ccc(N=C=S)cc1)c1ccc([N+](=O)[O-])cc1 | inactive | 11.5 µM | <80% | 
C[S+]([O-])CCCCN=C=S (configuration not stated) [SULFORAPHANE] |  | 43.5 µM |  | 6.35 µM
OCCc1ccc(N=C=S)c(Br)c1 | inactive | 35.5 µM | <80% | 
O=C(OCCc1ccc(N=C=S)cc1)c1ccccc1 | inactive | 11.3 µM | <80% | 
